This is a sample that favours compounds with a hit; in the whole collection about 3.7% have one here.
AHR act: human AHR activation; actives 2.5% (n = 320,000); activation, % at 5 µM; AHR-responsive luciferase reporter cells, luminescence; in the data active = activation above about 47%;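 also: 0% = vehicle wells and 100% = reference agonist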
JMJD2C inh: inhibitors of human GASC-1 (JMJD2C) demethylase; GST-JMJD2C(1-420) H3K9me3 demethylation, DELFIA europium; inhibition, % at 2.35 µM; Q9H3R0; actives 0.069% (n = 330,000);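 active = more than half of a compound's replicate wells show inhibition beyond 50%, single wells judged on their own value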;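 also: signal counts dimethyl H3K9 product captured on neutravidin plate; 0% = median of DMSO wells and 100% = 0.3 times that DMSO median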
Target sequence (Q9H3R0 1-420 limits assumed): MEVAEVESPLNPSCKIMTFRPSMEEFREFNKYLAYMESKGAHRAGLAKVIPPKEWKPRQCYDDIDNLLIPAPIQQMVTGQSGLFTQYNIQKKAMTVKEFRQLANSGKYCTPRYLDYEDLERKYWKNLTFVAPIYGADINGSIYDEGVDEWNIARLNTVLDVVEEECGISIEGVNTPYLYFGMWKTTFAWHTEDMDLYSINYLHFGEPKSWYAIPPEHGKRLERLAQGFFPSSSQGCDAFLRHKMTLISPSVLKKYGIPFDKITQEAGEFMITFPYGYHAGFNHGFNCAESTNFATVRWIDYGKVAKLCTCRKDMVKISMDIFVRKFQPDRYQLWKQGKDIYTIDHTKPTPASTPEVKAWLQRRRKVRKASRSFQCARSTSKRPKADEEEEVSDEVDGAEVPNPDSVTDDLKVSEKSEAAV
SR-BI uptake up: enhances SR-BI lipid uptake from DiI-HDL. AID 504775. activation, % at 12.5 µM. actives 0.096% (n = 320,000). CHO ldlA[mSR-BI] cells, DiI-HDL uptake fluorescence, 3 h; 100 = double the neutral-control signal;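 active = mean replicate activation of at least 60% and every replicate at or above 60%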;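 also: 0% = median plate neutral-control signal and 100% = twice that signal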
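Assay system: CHO ldlA[mSR-BI] cells, LDL receptor-null, SR-BI overexpressing; medium: Ham's F12 with 0.5% BSA, HEPES 25 mM, pH 7.4; also added: DiI-HDL 10 µg/mL; timing: 3 h uptake period with compound, 37 °C; signal: DiI fluorescence, bottom read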
GAA850 FXN act: activators of GAA850 frataxin (FXN) promoter; activation, % at 6 µM; HEK293 lucGAA850 FXN promoter luciferase reporter, 24 h; percent of 10 µM SAHA response; actives 0.56% (n = 360,000);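 active = activation above the average of all compounds screened plus 3 SD, cutoff fixed separately per campaign, cut at about 7.5% in these data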;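 also: 0% = DMSO wells and 100% = 10 µM SAHA wells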
SR-BI HDL uptake: mouse SR-BI HDL lipid transfer inhibition. Q61009. ldlA[mSR-BI] CHO cells, DiI-HDL uptake fluorescence, 3 h. actives 0.96% (n = 320,000). inhibition, % at 12.5 µM. AID 488896;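 active = mean replicate inhibition of at least 70% and a set share of replicates each scoring 70 or more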;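 also: 0% = median of neutral control wells and 100% = median of positive control wells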
AHR act cf: human AHR activation, confirmation. shares compounds with AHR act. human cells, AHR-responsive luciferase reporter, luminescence. activation, % at 9 µM. actives 87% (n = 2,300); in the data active = activation above about 49%;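 also: HepG2 hepatoma cells carrying a DRE-driven firefly luciferase reporter; 0% = vehicle wells and 100% = reference agonist wells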
PXR counter: counter-screen for AHR activators: human PXR activators; cell-based PXR reporter, luciferase luminescence; actives 88% (n = 2,300); activation, % at 11.6 µM; shares compounds with AHR act; in the data active = activation above about 11%;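 also: human hepatoma DPX-2 cells expressing full-length human PXR; 0% = DMSO and 100% = reference agonist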
* hit, by the source's call.

What do the screens show for `COc1cccc(NC(=S)NC(=O)/C=C/c2ccco2)c1`?
AHR act: 45; JMJD2C inh: 10; SR-BI uptake up: -1; GAA850 FXN act: 0; SR-BI HDL uptake: 1

Results for NC(=O)N/N=C/c1c(F)cccc1F ?
AHR act: 1; JMJD2C inh: 8; SR-BI uptake up: 15; GAA850 FXN act: -1; SR-BI HDL uptake: -15

How did O=C(NCc1ccccc1)c1cc(C2CCCN(C(=O)c3ccc4c(c3)CCO4)C2)on1 (stereo not given) do in these assays?
GAA850 FXN act: -1

Results for Oc1ccccc1C=NNC(=S)NC1CC2C=CC1C2 (stereo not given) ?
GAA850 FXN act: 1

What do the screens show for `O=c1c2ccccc2nc2oc3ccccc3n12`?
AHR act: 95*; JMJD2C inh: 7; SR-BI uptake up: 16; GAA850 FXN act: 4; SR-BI HDL uptake: -16; AHR act cf: 93*; PXR counter: 17*

Results for Cc1nc(-c2ccc(C(F)(F)F)cc2)sc1C(=O)NN ?
AHR act: 86*; JMJD2C inh: -3; SR-BI uptake up: -42; GAA850 FXN act: 3; SR-BI HDL uptake: 42; AHR act cf: 10; PXR counter: 14*

What do the screens show for `CN(C)C(CNC(=O)C1CCN(S(=O)(=O)c2cc(Cl)ccc2Cl)CC1)Cc1ccccc1` (stereo not given)?
SR-BI uptake up: 12; GAA850 FXN act: 0; SR-BI HDL uptake: -12

How did C=CCn1c(O)c(N=Nc2ccccc2O)c2ccccc21 do in these assays?
AHR act: 82*; JMJD2C inh: 9; SR-BI uptake up: -38; GAA850 FXN act: 1; SR-BI HDL uptake: 38; AHR act cf: 87*; PXR counter: 33*

What do the screens show for `CCN(CC1CCCO1)C(=O)c1cc(COc2ccccc2SC)on1` (stereo not given)?
AHR act: 0; JMJD2C inh: -21; SR-BI uptake up: -18; GAA850 FXN act: 3; SR-BI HDL uptake: 18

How did CC(=O)c1ccccc1NC(=O)c1ccc2c(c1)NC(=O)C(C)S2 (stereo not given) do in these assays?
AHR act: 122*; JMJD2C inh: 10; SR-BI uptake up: -53; GAA850 FXN act: 5; SR-BI HDL uptake: 53; AHR act cf: 143*; PXR counter: 152*

Results for Cc1ccc(N(CC(=O)N2CCN(c3ccccc3F)CC2)S(=O)(=O)c2c(C)noc2C)cc1 ?
AHR act: 4; JMJD2C inh: -14; SR-BI uptake up: -9; GAA850 FXN act: -2; SR-BI HDL uptake: 9

What do the screens show for `COCCSc1nnc(NC(=O)c2ccc3c(c2)OCO3)s1`?
AHR act: 99*; JMJD2C inh: -9; SR-BI uptake up: 11; GAA850 FXN act: 1; SR-BI HDL uptake: -11; AHR act cf: 89*; PXR counter: 27*

Results for COC(=O)c1sc(S(=O)(=O)N2CC(C)OC(C)C2)c(C(=O)OC)c1C (stereo not given) ?
AHR act: -1; SR-BI uptake up: -7; GAA850 FXN act: 0; SR-BI HDL uptake: 7

Results for O=C(CSc1nc2ccccc2s1)NCc1ccc2c(c1)OCO2 ?
AHR act: 80*; JMJD2C inh: 12; SR-BI uptake up: -6; GAA850 FXN act: 1; SR-BI HDL uptake: 6; AHR act cf: 106*; PXR counter: 42*

How did OCCSc1nc(-c2ccccc2)nc2ccc(F)cc12 do in these assays?
AHR act: 102*; JMJD2C inh: -3; SR-BI uptake up: -2; GAA850 FXN act: 2; SR-BI HDL uptake: 2; AHR act cf: 95*; PXR counter: 24*

How did COc1cccc(-c2noc(CCCC(=O)N3CCOCC3)n2)c1 do in these assays?
AHR act: 4; JMJD2C inh: 4; GAA850 FXN act: 0

Results for CC(C)CCn1c(SCc2ccc(Cl)cc2)nc2c1c(=O)[nH]c(=O)n2C ?
AHR act: 0; JMJD2C inh: -9; SR-BI uptake up: -11; GAA850 FXN act: 6; SR-BI HDL uptake: 11

Results for COc1ccc(CS(=O)(=O)CC(C)(O)c2ccccc2)cc1 (stereo not given) ?
AHR act: 0; JMJD2C inh: -2; SR-BI uptake up: 11; GAA850 FXN act: 3; SR-BI HDL uptake: -11

How did Cc1nc(NC(=O)CSc2nnc(-c3ccc4c(c3)OCO4)o2)c(Cl)cc1Cl do in these assays?
AHR act: 128*; JMJD2C inh: -1; SR-BI uptake up: 11; GAA850 FXN act: 2; SR-BI HDL uptake: -11; AHR act cf: 105*; PXR counter: 88*

What do the screens show for `Cc1oc2ccc(OS(C)(=O)=O)cc2c1C(=O)OC(C)C`?
AHR act: 2; JMJD2C inh: -1; SR-BI uptake up: -7; GAA850 FXN act: 1; SR-BI HDL uptake: 7

What do the screens show for `O=C(Nc1ccccc1)C(=O)c1c[nH]c2ccccc12`?
AHR act: 102*; JMJD2C inh: -1; SR-BI uptake up: 3; GAA850 FXN act: 3; SR-BI HDL uptake: -3; AHR act cf: 129*; PXR counter: 28*

What do the screens show for `Cn1cc(/C=C(\NC(=O)c2ccccc2)C(=O)N2CCOCC2)c2ccccc21`?
AHR act: 85*; JMJD2C inh: -7; SR-BI uptake up: 32; GAA850 FXN act: -1; SR-BI HDL uptake: -32; AHR act cf: 33; PXR counter: 87*

Results for COc1ccccc1NC(=O)CN(Cc1ccco1)C(=O)c1ccc(Cl)nc1 ?
AHR act: 85*; JMJD2C inh: -10; SR-BI uptake up: -15; GAA850 FXN act: 0; SR-BI HDL uptake: 15; AHR act cf: 109*; PXR counter: 62*

What do the screens show for `COc1ccccc1C(=O)Nc1cc(Cl)ccc1O`?
AHR act: 35; JMJD2C inh: 3; SR-BI uptake up: -24; GAA850 FXN act: 1; SR-BI HDL uptake: 24

Results for Cc1ccc(NC(=O)c2ccc3ccccc3n2)nc1 ?
AHR act: 86*; JMJD2C inh: 14; SR-BI uptake up: 12; GAA850 FXN act: 6; SR-BI HDL uptake: -12; AHR act cf: 106*; PXR counter: 18*

What do the screens show for `CCNC(=S)N=Nc1c(O)[nH]c2ccc(C(C)C)cc12`?
AHR act: 123*; JMJD2C inh: -8; SR-BI uptake up: -5; GAA850 FXN act: -1; SR-BI HDL uptake: 5; AHR act cf: 72*; PXR counter: 80*

Results for Cc1nnc(SCc2nnc(-c3ccccc3Br)o2)s1 ?
AHR act: 8; JMJD2C inh: -7; SR-BI uptake up: -24; GAA850 FXN act: 2; SR-BI HDL uptake: 24

High-throughput results deposited in PubChem BioAssay by several laboratories.
